Assay: Toxicity liver stage against HepG2, at 10uM
Type: cell-based
Set-up: test concentration 10 uM, cell line HepG2-A16-CD81EGFP
Conditions: human, HepG2-A16-CD81EGFP cells; read-out: INHIBITION
Method in brief: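 Uninfected HepG2-A16-CD81EGFP cells, 3 × 10^3 per well, 1536-well, plated on prespotted compound at 10 μM final, parasite-free screening media added to match infected plates; puromycin 10 μM positive, DMSO 0.5% negative; run in parallel with 48 h PbLuc assay at 37 °C, 5% CO2; viability by CellTiter-Glo luminescence, normalized to controls.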

SMILES	cytotoxicity at 10 µM
Cc1cc(N2CCCC(O)(CN(C)C)CC2)nc(-c2ccccc2)n1 (configuration not stated)	-9.41%
CC(Cn1cccn1)NC(=O)Cc1csc(C(C)C)n1 (configuration not stated)	-8.57%
Cc1cnn(CCNCc2c(C)nn(Cc3ccccc3)c2C)c1	-3.46%
O=C(NCCN1CCCCC1)C(c1ccccc1)N1CCCC1 (configuration not stated)	-1.46%
CC(Cc1ccco1)NC(=O)Nc1cccnc1 (configuration not stated)	-6.78%
O=C(C1CCCC1)N1CCn2c(nnc2C2CCCNC2)C1 (configuration not stated)	1.19%
CCC(=O)Nc1cccc(OCC(=O)N2CC=CC2C(C)C)c1 (configuration not stated)	-0.115%
CS(=O)(=O)N1C[C@@H]2CC[C@H]1CN(Cc1ccncc1)C2	-2.34%
CC(C)(NCC(=O)N1CCCC(C(N)=O)C1)c1ccc(Cl)cc1 (configuration not stated)	3.36%
COc1ccccc1S(=O)(=O)N1CCC2(CC1)[C@H](O)C[C@@H]2O	9.12%
Cc1ccc2c(n1)N(Cc1cccnc1)CCN(C(=O)C1CC=CC1)C2	8.07%
COCC(=O)N1CCC(=O)N(C2CCCC2)Cc2ccccc21	-5.2%
Fc1cccc(CCN(c2ccc3nnnn3n2)C2CC2)c1	4.21%
COCCCN(Cc1ccncc1)c1ncc(C#N)cc1Cl	4.98%
O=C(CN1CCCC1Cn1cccn1)NCCC1=CCCCC1 (configuration not stated)	-2.78%
CC(C)N1[C@@H](C(=O)NCC2CC2)C[C@@H]2CN(Cc3ccco3)C[C@@H]21	3.41%
CCN1CC2(CCC1=O)CCN(Cc1cccc(OC(F)F)c1)CC2	-16.5%
Cc1cccc(CC2CCCN(C(=O)C3CCOCC3)C2)n1 (configuration not stated)	2.16%
Cc1nnc(CN2CCC3(CCC(=O)N(C4CC4)C3)CC2)o1	-6.68%
CCCn1ncc(C(=O)NC(C)c2c(C)nn(CC)c2C)c1C (configuration not stated)	9.91%
O=C(O)CNC(=O)Cc1csc(-c2ccccc2F)n1	-10.5%
O=C(Cc1cccc(F)c1)N1CCN2C[C@H](Oc3cncnc3)C[C@H]2C1	6.1%
CCc1nnc2n1CCN(C(=O)c1ccc3[nH]cnc3c1)C2	-19.1%

SMILES	cytotoxicity at 10 µM
CCN(CC)c1nc2sc(C(=O)NC(C)(C)C(=O)OC)cc2s1	3.58%
COc1ccccc1[C@@H]1CN(C(=O)Cc2csc(C)n2)C[C@H]1C(=O)O	-8.25%
CCCN1CCC(Cc2noc(-c3[nH]cnc3C)n2)CC1	1.34%
O=C(NCC1CC1)C12CC(CN1Cc1nccs1)C2	-4.6%
Cc1nccn1CCC1CCCCN1Cc1cccc(CCN)c1 (configuration not stated)	0.106%
Cc1ncc(CN2CCc3c(nc4cc(C5CC5)nn4c3O)C2)n1C	6.62%
Cc1cc(C)n(CC2(CNC(=O)C(c3ccccc3F)N(C)C)CC2)n1 (configuration not stated)	1.64%
Cc1cc(C)c2nc(C)cc(C(=O)NCc3csc(N(C)C)n3)c2c1	13.5%
CCC(NC(=O)c1ccc2[nH]ccc2c1)C(=O)N1CCOCC1 (configuration not stated)	5.84%
CC(=O)NCC(=O)N(CCc1ccccc1)C1CCOC1 (configuration not stated)	3.02%
Cc1cccnc1CSCCCNS(C)(=O)=O	-15.1%
CC(C(=O)N1CCN(c2cnccn2)CC1)n1cncn1 (configuration not stated)	8.37%
CCc1cc(NC(=O)N2CCC(Oc3cccnc3)C2)n(C)n1 (configuration not stated)	5.95%
O=C(Nc1ccc2c(ccn2CCN2CCOCC2)c1)c1ccccn1	0.425%
Cc1noc(CCCC(=O)N2CCCCC2CNS(C)(=O)=O)n1 (configuration not stated)	-0.88%
COc1cc(N2C[C@H]3CN(Cc4ccccn4)C[C@H]3C2)ncn1	-96.3%
O=C(NCC1(O)CCOC1)c1ccccc1Cl (configuration not stated)	-40.3%
CC(C)NC(=O)CSc1nc2c(cnn2CCO)c(=O)[nH]1	-8.72%
Cc1cc(C)c2nc(C3CC3)cc(C(=O)N3CCCC3C(N)=O)c2c1 (configuration not stated)	-1.11%
CC(C)c1ncncc1C(=O)N1CCCN(Cc2cccs2)CC1	-7.42%
COc1ccccc1OCC(=O)NS(=O)(=O)c1ccc(Cl)s1	-4.93%
O=c1[nH]nc2c(S(=O)(=O)N3CCCC3)cccn12	-4.52%
Cc1nnc(NC(=O)C2CSCN2C(=O)C2CCCC2)s1 (configuration not stated)	-17.1%

SMILES	cytotoxicity at 10 µM
COc1ccc(CN(C)C(=O)NCc2c(C)cc(C)[nH]c2=O)cc1	-1.13%
NC(=O)c1c(-c2ccc(Cl)cc2)csc1NC(=O)CCC(=O)O	13.8%
Cc1nc(CN2CCN(Cc3ccoc3)Cc3cccnc32)cs1	-5.25%
CO[C@@H]1CCN(c2ncc(F)cn2)[C@@H]2CN(CC3CC3)C[C@@H]21	12.3%
CN1CCOC[C@H]1c1nc(-c2ccncc2)c[nH]1	2.23%
Cc1nnc(SCCNC(=O)c2cc(S(N)(=O)=O)ccc2F)s1	-1.4%
Cc1ccc(Cl)cc1NC(=O)Cn1cc(C(=O)O)ccc1=O	-1.45%
Cc1nnc(CN2CCN(CCOc3ccccc3C#N)CC2)n1C	-5.8%
O=C(NC1CC1)N1CC[C@H]2[C@H]1CCN2c1nncs1	-4.94%
CC(=O)Nc1nc(C(=O)N2CCCCC2Cn2cccn2)cs1 (configuration not stated)	-31.4%
O=C(COc1cccc2c1CCC2=O)NCCc1cccs1	0.79%
CCC(=O)NCCc1cc(N2CCN(C(C)=O)CC2)nc(C2CC2)n1	-0.439%
O=C(CN1CCC(c2ccnn2CCO)CC1)NCC1CCCCC1	-0.463%
O=C(c1nn(-c2ccccc2F)cc1O)N1CCCSCC1	-0.0414%
Cc1nc(CN(C)C2CCCN(Cc3noc(C4CC4)n3)C2)oc1C (configuration not stated)	-2.34%
COc1ccccc1OCCCc1cccc(C#N)n1	-5.62%
CN1CCC(NC(=O)Cc2csc(C(C)(C)C)n2)CC1	-2.37%
CNC(C)Cc1ccccc1Sc1ccc(O)cc1 (configuration not stated)	2.73%
Cc1ccc(O)c(CNc2cccc(CN3CCN(C)CC3)c2)n1	-2%
Cc1cnc(C)c(-c2cc(O)c3c(c2)CN(Cc2nccs2)CCO3)n1	1.69%
Cc1ccoc1C(=O)NC1CCN(Cc2csc3c(F)cccc23)CC1	1.13%
CN(Cc1ccccn1)C1CCC[C@@H]2CN(CC3CC3)C[C@H]12 (some centres not stated)	-113%
CCc1cc(NCCNC(C)=O)nc(N2CCOCC2)n1	2.38%

SMILES	cytotoxicity at 10 µM
CN(Cc1ccc(F)cc1)Cc1cc2c(cc1Br)OCCO2	-138%
COCCn1ccnc1CN1CCc2[nH]cnc2C1c1ccccn1 (configuration not stated)	-3.3%
COCCCNC(=O)CN1CCOC(c2ccccc2)C1 (configuration not stated)	18.6%
Cc1cc(C)n(NC(=O)c2ccccc2C)c(=O)c1	-5.05%
COC(=O)C(NC(=O)CC(C)C)c1cc(F)ccc1F (configuration not stated)	-0.481%
Cc1nsc(NC(=O)N2CCC(C(C)(C)O)CC2)n1	17.5%
CN(CC1CCCN1C)c1nccc(C2CCCC2)n1 (configuration not stated)	-12.9%
CN(CC(=O)NCC(F)(F)F)Cc1nc2c(s1)CCCC2	19%
CCc1noc(CN2CCN(C(=O)OC(C)(C)C)C(C)C2)n1 (configuration not stated)	2.53%
COc1cc(N2CCC3(CC2)OCC(=O)NC3C)ncn1 (configuration not stated)	1.95%
COCCNC(=O)Cn1cc(OCc2ccc(F)cc2)c(=O)cc1C	-3.04%
CSC1(CNc2ncc(Br)cn2)CCOCC1	-8.93%
O=C(Nc1cccnc1)c1ccc(-n2cncn2)nn1	4.48%
COc1nn(C)c2c1CCCN(C(=O)c1cccn1C)C2	1.53%
CCc1nnc(CNC(=O)CCC2CCCCN2C)s1 (configuration not stated)	-147%
CCCC(C)CS(=O)(=O)NCCc1csc(N2CCCC2)n1 (configuration not stated)	7.47%
CN(Cc1n[nH]c2c1CCC2)C(=O)CCc1cc2n(n1)CCCNC2	-0.861%
CC(C)n1ccc(=O)nc1SC1CCN(c2ccccc2F)C1=O (configuration not stated)	11.8%
O=C(c1cnco1)N1C[C@@H](O)[C@H](Oc2cccc(F)c2)C1	-17.5%
NC(=O)c1cc2c(nc1CCOCc1ccccc1)CCC2	2.99%
CC(C)c1nc(C2CCCN2CCNS(C)(=O)=O)no1 (configuration not stated)	3.33%
CCCC1COCCN1Cc1ccc(C(=O)O)cc1 (configuration not stated)	-139%
O=C(NCc1nnc2n1CCCC2)N1CCc2ccccc2C1	4.79%

SMILES	cytotoxicity at 10 µM
CC(C)(C)OC(=O)NC(C)(C)c1noc(CSc2nncs2)n1	16.6%
Cn1ncc2c(=O)[nH]c(CN3CCCC3c3cccc(F)c3)nc21 (configuration not stated)	-9.14%
CCOCC1c2c(ncn2C(C)C)CCN1C(=O)C1CC1 (configuration not stated)	10.5%
CC1=Nc2c(c(=O)[nH]n2C2CCCCC2)C(c2ccc(C(=O)O)cc2)S1 (configuration not stated)	-7.92%
Cn1ccnc1CN1CCN(Cc2noc(C3CC3)n2)CC1	-1.85%
Cc1nn(CC(=O)N2CCN(Cc3cnn(C)c3C)CC2)cc1Br	-7.55%
CC(C)CNC(=O)[C@H]1CCS(=O)(=O)[C@@H]2CN(Cc3cccc(Cl)c3)C[C@H]12	-7.06%
Fc1ccc([C@@H]2COC[C@H]2NCc2cccc(F)c2)cc1	-2.92%
COCc1cc(NCCc2ccccn2)n2nccc2n1	-0.464%
COc1ccc(CN(Cc2c[nH]cn2)CC2CCCO2)c(OC)c1 (configuration not stated)	-26%
CNC(=O)c1ccc(CN(C(C)C)C(C)C)o1	-1.88%
Cc1cnn(CC2CCCN2C(=O)c2ccccc2-n2cnnn2)c1 (configuration not stated)	-35.7%
COCC(=O)N1CCC2(CC1)COCCN2CCN(C)C	-3.28%
O=C(C1CC(=O)N(c2ccccc2Br)C1)N1CCCCCC1 (configuration not stated)	8.52%
CC(C)Cc1cc(C(=O)N2CCCC(n3cncn3)C2)[nH]n1 (configuration not stated)	-3.9%
O=C(CN(CC(O)c1ccc(F)cc1)C1CC1)NC1CCOCC1 (configuration not stated)	0.0428%
COCc1c(Cl)cccc1NC(=O)CNC(=O)C(C)(C)C	-5.73%
CCN(CC)C(=O)C1CCCN(c2ncnc3oc(C)nc23)C1 (configuration not stated)	1.61%
CC(c1ccccc1)N(C)C(=O)CN1CCCc2cccc(F)c21 (configuration not stated)	22.5%
CC(C)=CCN1C[C@@H]2CN(C(=O)c3ccc(CO)cc3)C[C@]2(C(=O)O)C1	2.21%

— ChEMBL document CHEMBL4513216, “Probing the Open Global Health Chemical Diversity Library for Multistage-Active Starting Points for Next-Generation Antimalarials” (ACS Infect Dis, 2020)
